Source: ChEMBL document CHEMBL1144670, “Synthesis and pharmacology of 1-deoxy analogs of CP-47,497 and CP-55,940” (Bioorg Med Chem, 2008)

Key:
Cannabinoid receptor 1 = Cannabinoid receptor 1 (Rattus norvegicus, UniProt P20272); experiment: Displacement of [3H]CP-55940 from CB1 receptor in Sprague-Dawley rat brain membrane; assay type: cell membranes
Cannabinoid receptor 2 [1] = target: T1, Cannabinoid receptor 2 (Homo sapiens, UniProt P34972); experiment: Displacement of [3H]CP-55940 from human cloned CB2 receptor
T1 sequence (P34972 whole entry): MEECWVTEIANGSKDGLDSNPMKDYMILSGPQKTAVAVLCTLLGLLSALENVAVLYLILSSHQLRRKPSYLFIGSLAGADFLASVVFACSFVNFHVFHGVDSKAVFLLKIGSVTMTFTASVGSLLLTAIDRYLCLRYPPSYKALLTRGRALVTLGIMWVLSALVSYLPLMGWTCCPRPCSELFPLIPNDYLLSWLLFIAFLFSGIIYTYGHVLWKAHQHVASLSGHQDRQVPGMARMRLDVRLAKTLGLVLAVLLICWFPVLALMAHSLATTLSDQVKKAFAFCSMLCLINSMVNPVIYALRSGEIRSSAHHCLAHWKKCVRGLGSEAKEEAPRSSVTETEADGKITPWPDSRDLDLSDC

[2] = Selectivity for human cloned CB2 receptor over Sprague Dawley rat brain membrane CB1 receptor
Cannabinoid receptor 2 [3] = target: T1, Cannabinoid receptor 2; settings: CHO, 3 uM
Cannabinoid receptor 2 [4] = target: T1, Cannabinoid receptor 2; experiment: Agonist activity at human CB2 receptor expressed in CHO cells by [35S]GTP-gamma-S binding assay; assay type: functional, cell-based
Method in brief: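 [35S]GTPγS binding on membranes of CHO cells stably expressing human CB2. 10 µg membrane protein was incubated 1.5 h at 30 °C in 50 mM Tris-HCl pH 7.4, 3 mM MgCl2, 0.2 mM EGTA, 100 mM NaCl, with 10 µM GDP, 0.1 nM [35S]GTPγS, 0.1% BSA and agonist over a concentration range. Nonspecific binding was set with 20 µM GTPγS. Filtration was followed by scintillation counting. EC50 came from nonlinear regression, 3-6 experiments in triplicate.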

Cannabinoid receptor 2 [5] = target: T1, Cannabinoid receptor 2; experiment: Agonist activity at human CB2 receptor expressed in CHO cells by [35S]GTP-gamma-S binding assay relative to CP-55940; assay type: functional, cell-based
Method in brief: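 Same hCB2-CHO membrane [35S]GTPγS assay (10 µM GDP, 0.1 nM radioligand, 1.5 h, 30 °C). Net stimulation at each concentration was expressed as percent of that given by 3 µM CP-55,940, run as an internal standard in each experiment. Emax came from nonlinear regression of the concentration-effect curves, mean ± SEM of 3-6 experiments in triplicate.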

Chain of Cannabinoid receptor 1 (P20272 whole entry): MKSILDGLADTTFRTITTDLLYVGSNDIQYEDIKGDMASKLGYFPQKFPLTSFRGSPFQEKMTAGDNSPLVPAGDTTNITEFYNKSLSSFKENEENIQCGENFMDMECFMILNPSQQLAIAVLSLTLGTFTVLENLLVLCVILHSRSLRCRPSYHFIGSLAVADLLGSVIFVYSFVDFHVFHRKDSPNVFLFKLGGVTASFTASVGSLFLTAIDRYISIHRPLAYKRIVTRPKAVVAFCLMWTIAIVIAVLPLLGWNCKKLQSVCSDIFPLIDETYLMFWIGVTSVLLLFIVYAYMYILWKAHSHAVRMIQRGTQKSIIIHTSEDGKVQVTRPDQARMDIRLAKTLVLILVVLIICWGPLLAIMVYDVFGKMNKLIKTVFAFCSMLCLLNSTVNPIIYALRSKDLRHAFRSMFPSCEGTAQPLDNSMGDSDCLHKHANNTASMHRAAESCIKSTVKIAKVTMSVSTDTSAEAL

SMILES | Ki (Cannabinoid receptor 1) | Ki (Cannabinoid receptor 2 [1]) | Ratio Ki [2] | Emax (Cannabinoid receptor 2 [3]) | EC50 (Cannabinoid receptor 2 [4]) | Emax (Cannabinoid receptor 2 [5])
CCCCCCC(C)(C)c1ccc([C@H]2CCC[C@@H](O)C2)c(O)c1 | 2.2 nM |  |  |  |  | 
CCCCCCCC(C)(C)c1ccc([C@@H]2CCC[C@@H](O)C2)cc1 | 193 nM | 154 nM | 1.3 |  |  | 
CCCCCCC(C)(C)c1ccc([C@@H]2C[C@H](O)CC[C@H]2CCCO)c(O)c1 |  |  |  | 85% |  | 
CCC(C)(C)c1ccc([C@H]2CCC[C@@H](O)C2)cc1 (relative stereo) | > 10000 nM | 3970 nM | > 2.5 |  |  | 
CC(C)(C)c1ccc([C@H]2CCC[C@@H](O)C2)cc1 (relative stereo) | > 10000 nM | > 10000 nM |  |  |  | 
CCCCCCCCC(C)(C)c1ccc([C@@H]2C[C@H](O)CC[C@H]2CCCO)cc1 (relative stereo) | 566 nM | 421 nM | 1.3 |  |  | 
CCCCCCCC(C)(C)c1ccc([C@@H]2C[C@H](O)CC[C@H]2CCCO)cc1 (relative stereo) | 266 nM | 173 nM | 1.5 |  |  | 
CCCC(C)(C)c1ccc([C@@H]2CCC[C@@H](O)C2)cc1 (relative stereo) | 8630 nM | 1510 nM | 5.7 |  |  | 
CCCCCCC(C)(C)c1ccc([C@@H]2CCC[C@@H](O)C2)cc1 (relative stereo) | 645 nM | 178 nM | 3.6 |  |  | 
CCCCCC(C)(C)c1ccc([C@@H]2C[C@H](O)CC[C@H]2CCCO)cc1 (relative stereo) | 308 nM | 221 nM | 1.4 |  |  | 
CCCC(C)(C)c1ccc([C@@H]2C[C@H](O)CC[C@H]2CCCO)cc1 (relative stereo) | 3800 nM | 1780 nM | 2.1 |  |  | 
CCCCC(C)(C)c1ccc([C@@H]2CCC[C@@H](O)C2)cc1 (relative stereo) | 1730 nM | 546 nM | 3.2 |  |  | 
CCCCCC(C)(C)c1ccc([C@@H]2CCC[C@@H](O)C2)cc1 (relative stereo) | 1030 nM | 215 nM | 4.8 |  | 39.6 nM | 66%
CCCCCCCC(C)(C)c1ccc([C@H]2CCC[C@@H](O)C2)cc1 (relative stereo) | 786 nM | 672 nM | 1.2 |  |  | 
CCCCCCCCC(C)(C)c1ccc([C@H]2CCC[C@@H](O)C2)cc1 (relative stereo) | 1710 nM | 1120 nM | 1.5 |  |  | 
CC(C)(C)c1ccc([C@@H]2CCC[C@@H](O)C2)cc1 (relative stereo) | > 10000 nM | > 10000 nM |  |  |  | 
CCCCCC(C)(C)c1ccc([C@H]2CCC[C@@H](O)C2)cc1 (relative stereo) | 2110 nM | 460 nM | 4.6 |  |  | 
CCCCCCC(C)(C)c1ccc([C@H]2CCC[C@@H](O)C2)cc1 (relative stereo) | 2950 nM | 231 nM | 13 |  |  | 
CCCCC(C)(C)c1ccc([C@H]2CCC[C@@H](O)C2)cc1 (relative stereo) | > 10000 nM | 639 nM | > 16 |  |  | 
CC(C)(C)c1ccc([C@@H]2C[C@H](O)CC[C@H]2CCCO)cc1 (relative stereo) | > 10000 nM | > 10000 nM |  |  |  | 
CCC(C)(C)c1ccc([C@@H]2C[C@H](O)CC[C@H]2CCCO)cc1 (relative stereo) | > 10000 nM | 1360 nM | > 7.3 |  |  | 
CCCCC(C)(C)c1ccc([C@@H]2C[C@H](O)CC[C@H]2CCCO)cc1 (relative stereo) | 579 nM | 700 nM | 0.8 |  |  | 
CCCCCCCCC(C)(C)c1ccc([C@@H]2CCC[C@@H](O)C2)cc1 (relative stereo) | 749 nM | 1080 nM | 0.7 |  |  | 
CCC(C)(C)c1ccc([C@@H]2CCC[C@@H](O)C2)cc1 (relative stereo) | > 10000 nM | 3760 nM | > 2.7 |  |  | 
CCCC(C)(C)c1ccc([C@H]2CCC[C@@H](O)C2)cc1 (relative stereo) | > 10000 nM | 2060 nM | > 4.9 |  |  | 
CCCCCCC(C)(C)c1ccc([C@@H]2C[C@H](O)CC[C@H]2CCCO)cc1 (relative stereo) | 547 nM | 238 nM | 2.3 |  |  | 
